# Measurements gathered from unrelated publications.
# Protocols differ between the studies behind these lines.
# Target: Protein kinase C iota type (PRKCI, Homo sapiens, UniProt P41743)
# Sequence (P41743 1-596, as in one of the studies): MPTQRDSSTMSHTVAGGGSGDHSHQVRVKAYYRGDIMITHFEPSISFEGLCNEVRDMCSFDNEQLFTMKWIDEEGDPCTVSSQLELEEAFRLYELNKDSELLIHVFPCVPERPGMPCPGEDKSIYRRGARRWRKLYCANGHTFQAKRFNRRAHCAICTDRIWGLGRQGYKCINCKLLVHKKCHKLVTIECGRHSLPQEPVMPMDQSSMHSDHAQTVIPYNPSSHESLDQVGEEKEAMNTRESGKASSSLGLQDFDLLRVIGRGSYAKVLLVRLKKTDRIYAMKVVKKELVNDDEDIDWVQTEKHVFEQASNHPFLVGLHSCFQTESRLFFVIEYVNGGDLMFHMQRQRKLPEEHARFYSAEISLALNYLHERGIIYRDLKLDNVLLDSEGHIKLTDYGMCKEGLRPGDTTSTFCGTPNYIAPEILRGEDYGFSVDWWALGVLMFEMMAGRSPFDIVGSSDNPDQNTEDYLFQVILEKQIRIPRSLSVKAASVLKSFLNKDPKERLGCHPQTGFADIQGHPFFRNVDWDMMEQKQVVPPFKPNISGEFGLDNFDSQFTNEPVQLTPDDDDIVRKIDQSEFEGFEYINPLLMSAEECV
Compound,read-out,action,technique,concentration,measurement,value
O=C(Nc1cnn(-c2csc(C(=O)NC3COC3)c2)c1)Nc1c(F)cccc1Cl,enzyme activity,inhibitor,,5 µM,remaining activity,87.4%
c1ccc(CNc2nc(N3CCOc4ccccc43)nc3c2CCCC3)cc1,target engagement in cells,inhibitor,chemoproteomics,20 mM,inhibition,-0.4%
COc1cc2ncnc(Nc3ccc(Oc4ccccc4)c(C)c3C)c2cc1OC,enzyme activity,inhibitor,,1 µM,inhibition,-4%
Cc1cc(NC(=O)c2cccc3cc(-c4cccc5[nH]nc(N)c45)ccc23)ccc1F,enzyme activity,inhibitor,,0.1 µM,activity vs control,98%
CC/C(=N\NC(=O)NCc1cccc(O)c1)c1ccc(O)c(C)c1O,enzyme activity,inhibitor,,0.1 µM,inhibition,15.8%
Cn1nc(C(=O)NCc2ccc(C(=O)O)cc2)cc1-c1ccc2[nH]ccc2c1,cell-free assay,,competition with immobilised ligand,0.1 µM,remaining binding,80%
CCCS(=O)(=O)Nc1ccc(F)c(C(=O)c2c[nH]c3ncc(-c4ccc(Cl)cc4)cc23)c1F,enzyme activity,inhibitor,,1 µM,inhibition,< 10%
CCN(CC)c1ccc(C2=NNC(=O)CC2C)cc1[N+](=O)[O-] (stereo not drawn),enzyme activity,inhibitor,,10 µM,remaining activity,108%
CC(C)(C)c1nc2c(s1)c1nc(N)ncc1c1ccc(NS(=O)(=O)c3c(F)cccc3F)c(F)c12,enzyme activity,inhibitor,radiometric,1 µM,remaining activity,91%
Cc1cc(NC(=O)c2cccc(S(F)(F)(F)(F)F)c2)cc(-n2ccn3nc(-c4cccnc4)cc23)c1,cell-free assay,,competition with immobilised ligand,1 µM,remaining binding,80.4%
O=C1Nc2ccc(Cl)cc2C1=Cc1cc(Cl)c(O)c(Cl)c1,cell-free assay,,,0.5 µM,remaining signal,94.1%
COc1cc(-c2cn(C3CCc4c(F)cccc4N(CC(F)(F)F)C3=O)nn2)ccc1-n1cnc(C)c1 (stereo not drawn),cell-free assay,,competition with immobilised ligand,1 µM,remaining binding,100%
CNCc1ccc(-c2cc(-c3nc(-c4ccc(S(=O)(=O)C(C)C)cc4)cnc3N)on2)cc1,enzyme activity,inhibitor,,0.4 µM,inhibition,0%
CCS(=O)(=O)c1cc2cc(C[C@@](O)(CC(C)(C)c3ccc(F)cc3C(N)=O)C(F)(F)F)[nH]c2cn1,cell-free assay,,competition with immobilised ligand,1 µM,remaining binding,100%
CN(C)C1CCN(CC#Cc2nn(C3CCCC3)c3nc(NCc4ccccc4)ncc23)C1 (stereo not drawn),enzyme activity,inhibitor,FRET,0.1 µM,inhibition,9%
CC(C)c1ccc(NC(=O)c2cccs2)c(-c2nc3ccccc3[nH]c2=O)c1,enzyme activity,inhibitor,,1 µM,activity vs control,94%
Cc1c[nH]c2nccc(Oc3c(F)cc(Nc4cc(Cl)nc(N)n4)cc3F)c12,cell-free assay,,competition with immobilised ligand,0.1 µM,remaining binding,100%
CNC(=O)c1cc(Oc2ccc(NC(=O)Nc3ccc(Cl)c(C(F)(F)F)c3)cc2)ccn1,enzyme activity,inhibitor,,10 µM,inhibition,9%
Nc1ncnc2occ(-c3ccc(NC(=O)Nc4cc(C(F)(F)F)ccc4F)cc3)c12,cell-free assay,,,20 µM,remaining signal,6.8%
CCCCNc1ncc2c(-c3ccc(F)cc3)nn(C[C@H]3CC[C@H](N)CC3)c2n1,target engagement in cells,inhibitor,chemoproteomics,20 mM,inhibition,-5.8%
O=C(Nc1cnn(-c2csc(C(=O)NC3COC3)c2)c1)Nc1ccccc1Cl,enzyme activity,inhibitor,,5 µM,remaining activity,95.5%
O=C(NC[C@@H]1[C@H]2CN(C(=O)OCc3cc(C(F)(F)F)cc(C(F)(F)F)c3)C[C@@H]12)c1ccc2[nH]nnc2c1,cell-free assay,,competition with immobilised ligand,1 µM,remaining binding,98%
CCN(CC)CCNC(=O)c1c(C)[nH]c(/C=C2\C(=O)Nc3ccc(F)cc32)c1C,enzyme activity,inhibitor,,10 µM,inhibition,1%
CO[C@@H](C)c1c(Nc2ccc([C@H](N(C)C(=O)C3CCS(=O)(=O)CC3)C(F)(F)F)cc2)cnc2cc(Cl)nn12,cell-free assay,,competition with immobilised ligand,1 µM,remaining binding,72%
O=C1NC(=O)c2cc(Nc3ccc(F)cc3)c(Nc3ccc(F)cc3)cc21,cell-free assay,,,0.5 µM,remaining signal,89%
O=C(Nc1cnc(Oc2ccc(F)cc2)nc1)N1CCc2ncccc2[C@@H]1c1ccc(F)cc1,cell-free assay,,competition with immobilised ligand,1 µM,remaining binding,98%
Cc1cnc(NC2CCOCC2)nc1-n1cnc(C(=O)NC(CN)c2cc(F)cc(Cl)c2)c1 (stereo not drawn),enzyme activity,inhibitor,radiometric,1 µM,remaining activity,106%
